Measurements from different studies.
Compare with care: the assays were run in different laboratories.
Target: Mitogen-activated protein kinase kinase kinase 3 (MAP3K3, Homo sapiens, UniProt Q99759)
Sequence (Q99759 1-626, as in one of the studies): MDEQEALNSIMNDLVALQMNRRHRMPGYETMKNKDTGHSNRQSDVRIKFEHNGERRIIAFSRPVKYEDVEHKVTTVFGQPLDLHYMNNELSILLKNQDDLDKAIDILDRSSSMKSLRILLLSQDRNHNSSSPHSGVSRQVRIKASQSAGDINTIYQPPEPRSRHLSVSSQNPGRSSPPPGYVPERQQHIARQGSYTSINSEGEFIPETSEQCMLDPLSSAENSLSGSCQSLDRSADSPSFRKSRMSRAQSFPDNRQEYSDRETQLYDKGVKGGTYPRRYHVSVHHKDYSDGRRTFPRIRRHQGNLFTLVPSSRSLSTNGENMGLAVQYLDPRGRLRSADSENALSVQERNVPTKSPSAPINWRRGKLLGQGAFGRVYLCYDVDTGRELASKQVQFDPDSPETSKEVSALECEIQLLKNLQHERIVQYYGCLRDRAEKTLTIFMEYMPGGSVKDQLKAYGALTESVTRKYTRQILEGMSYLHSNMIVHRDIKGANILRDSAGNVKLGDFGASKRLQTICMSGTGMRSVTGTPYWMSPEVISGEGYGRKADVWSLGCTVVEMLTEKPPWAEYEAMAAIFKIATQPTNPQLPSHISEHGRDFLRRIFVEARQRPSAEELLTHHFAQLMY

| Structure (SMILES) | assay | conditions | endpoint | result |
| --- | --- | --- | --- | --- |
| C[C@H]1CC[C@H](n2c3cnccc3c3cnc(Nc4ccc5c(n4)CCN(C(=O)CO)C5)nc32)CC1 | binding, competition with immobilised ligand | 1 µM | remaining binding | 81% |
| CC#CC(=O)N1CCC[C@H]1c1nc(-c2ccc(C(=O)Nc3ccccn3)cc2)c2c(N)nccn12 | enzyme activity, inhibitor | 1 µM | inhibition | 25% |
| CN1CCN(C(=O)c2ccc(NC(=O)Nc3ccc(N(C)c4ccnc(Nc5ccc(CS(C)(=O)=O)cc5)n4)cc3)cc2)CC1 | binding, competition with immobilised ligand | 1 µM | remaining binding | 57% |
| CC(C)S(=O)(=O)c1ccc2nccc(Nc3ccc4sc(C5CCCC5)nc4c3)c2c1 | enzyme activity, inhibitor | 1 µM | activity vs control | 105% |
| C#Cc1cc(-c2cc(Nc3nc(N[C@@H](C)c4ccc(F)cn4)ncc3Cl)n[nH]2)ccc1C=O | enzyme activity, inhibitor | 0.2 µM | inhibition | 48.8% |
| C1=C/COCc2cc(ccc2OCCN2CCCC2)Nc2nccc(n2)-c2cccc(c2)COC/1 | binding | 0.1 µM | remaining binding | 53% |
| Cc1cc(O)c(-c2ccc([C@@H](C)CN(C)C)cc2)c2c1[nH]c(=O)c1sccc12 | enzyme activity, inhibitor | 0.1 µM | inhibition | 0.395% |
| CCCCC(=O)Nc1ccc(-c2ccc3ncn(CCC)c(=O)c3c2)cn1 | binding, competition with immobilised ligand | 0.5 µM | remaining binding | 100% |
| CO[C@@H]1[C@H](N(C)C(=O)c2ccccc2)C[C@H]2O[C@]1(C)n1c3ccccc3c3c4c(c5c6ccccc6n2c5c31)C(=O)NC4 | enzyme activity, inhibitor | 1 µM | inhibition | 86% |
